Measurements published in PMC9040061 (ACS infectious diseases, 2020).
Positions count from the first letter of the chain named. In brackets after ≈: the same amount, converted by molar mass.

What was measured:
[1] = target: T1, EfaUPPS M28W mutant (Enterococcus faecalis, UniProt Q831K9, M34W); experiment: Surface plasmon resonance binding assay; details: SPR
T1 sequence (Q831K9 1-271 M34W): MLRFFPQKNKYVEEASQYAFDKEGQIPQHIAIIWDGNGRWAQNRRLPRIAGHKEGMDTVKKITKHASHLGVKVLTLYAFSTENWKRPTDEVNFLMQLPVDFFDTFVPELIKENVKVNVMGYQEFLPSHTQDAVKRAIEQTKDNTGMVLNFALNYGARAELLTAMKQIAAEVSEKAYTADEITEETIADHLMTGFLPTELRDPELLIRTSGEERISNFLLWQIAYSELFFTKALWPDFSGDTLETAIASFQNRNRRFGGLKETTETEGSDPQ
Summary of the method: (§1)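 Point mutants of E. faecalis UPPS were made by site-directed mutagenesis and purified like wild type (Ni-NTA, then gel filtration). Enzyme (50 μg/mL) was amine-coupled to a carboxymethyl dextran chip. Test compound (0.4–50 μM) in phosphate-buffered saline with 0.005% Tween-20, pH 7.8, was flowed at 25 μL/min: 1.5 min association, 2.5 min dissociation. Reference-cell signal was subtracted, and KD came from a 1:1 model.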

[2] = target: recombinant E. coli UPPS (EcoUPPS) (Escherichia coli, UniProt P60472); type: biochemical
Chain of recombinant E. coli UPPS (EcoUPPS) (P60472 whole entry): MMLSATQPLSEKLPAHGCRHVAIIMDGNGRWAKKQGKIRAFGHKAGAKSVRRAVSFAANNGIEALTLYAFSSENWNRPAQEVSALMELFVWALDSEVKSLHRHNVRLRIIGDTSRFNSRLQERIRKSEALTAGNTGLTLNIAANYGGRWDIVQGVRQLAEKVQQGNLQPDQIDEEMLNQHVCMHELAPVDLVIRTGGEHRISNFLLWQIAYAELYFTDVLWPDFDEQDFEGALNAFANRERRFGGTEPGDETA

[3] = target: EfaUPPS N31A mutant (Enterococcus faecalis, UniProt Q831K9, N37A); experiment: UPPS inhibition assay, mutant enzyme; type: biochemical
Summary of the method: (§2)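 Mutant E. faecalis UPPS was His-tagged in pET28a, expressed in E. coli BL21(DE3) (1 mM IPTG, 16 °C, 16 h) and purified by Ni-NTA and gel filtration. Assays ran 30 min at 37 °C in 100 mM Tris-HCl pH 7.5, 0.5 mM MgCl2, 50 mM KCl, 35 μM IPP, 5 μM FPP, 0.005% Triton X-100, and were EDTA-stopped. Released pyrophosphate was read by coupled fluorescence (316/456 nm). Mutant IC50 was compared with wild type; at least three biological replicates.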

[4] = target: T2, EfaUPPS N31E mutant (Enterococcus faecalis, UniProt Q831K9, N37E); experiment: UPPS inhibition assay, mutant enzyme; type: biochemical; details: N31E mutant versus wild-type EfaUPPS
T2 sequence (Q831K9 1-271 N37E): T1 sequence (Q831K9 1-271 M34W) with W34M, N37E
Summary of the method: as §2

[5] = target: EfaUPPS R42A mutant (Enterococcus faecalis, UniProt Q831K9, R48A); experiment: UPPS inhibition assay, mutant enzyme; type: biochemical
Summary of the method: as §2

[6] = tested on: E. coli BAS 849 transformed with the empty vector pQE80L; experiment: In vivo growth inhibition assay on agar; type: cell-based, Escherichia coli; details: compound at 8 μg/mL, IPTG 0.5 mM
Summary of the method: (§3)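 E. coli BAS 849 carried pQE80L (T5 promoter) either empty or bearing the UPPS gene from E. faecalis ATCC 29212, S. aureus ATCC 29213 or E. coli DH5α. Cultures were spread on LB agar with ampicillin, IPTG and test compound, incubated overnight at 37 °C and scored for growth.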

[7] = target: recombinant S. aureus UPPS (SauUPPS) (Staphylococcus aureus, UniProt P60477); experiment: UPPS inhibition assay; type: biochemical
[8] = tested on: E. coli 70S ribosome; experiment: In vitro translation inhibition assay; type: biochemical, Escherichia coli; details: read-out: IC50, in vitro translation, PURE system
[9] = target: EfaUPPS M28E mutant; experiment: UPPS inhibition assay, mutant enzyme; type: biochemical, Enterococcus faecalis; details: M28E mutant versus wild-type EfaUPPS
Summary of the method: as §2

[10] = tested on: UPPS-overexpressed E. coli BAS 849; experiment: In vivo growth inhibition assay on agar; type: cell-based, Escherichia coli; details: overexpression of EfaUPPS, SauUPPS and EcoUPPS; compound at 8 μg/mL; IPTG 0.5 mM
Summary of the method: as §3

[11] = target: EfaUPPS H46W mutant; experiment: UPPS inhibition assay, mutant enzyme; type: biochemical, Enterococcus faecalis; details: H46W mutant versus wild-type EfaUPPS
Summary of the method: as §2

[12] = target: EfaUPPS N31F mutant; experiment: UPPS inhibition assay, mutant enzyme; type: biochemical, Enterococcus faecalis; details: N31F mutant versus wild-type EfaUPPS
Summary of the method: as §2

[13] = target: T1, EfaUPPS M28W mutant; experiment: UPPS inhibition assay, mutant enzyme; type: biochemical; details: M28W mutant versus wild-type EfaUPPS
Summary of the method: as §2

[14] = target: recombinant E. faecalis UPPS (EfaUPPS) (Enterococcus faecalis, UniProt Q831K9); experiment: UPPS inhibition assay; type: biochemical; details: for IC50: EfaUPPS, enzyme-coupled fluorescence assay
[15] = tested on: Escherichia coli BAS 849; experiment: MIC, microtiter broth dilution; type: cell-based; details: E. coli BAS 849, deficient outer-membrane structure
Summary of the method: (§4)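 MICs were measured by broth microdilution in LB broth against E. coli DH5α, BL21(DE3) and BAS 849, the last an outer-membrane-defective strain with raised permeability. Tetracycline and ampicillin served as reference antibiotics. Values are means of at least three biological replicates.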

[16] = tested on: normal E. coli species; experiment: MIC, microtiter broth dilution; type: cell-based, Escherichia coli
Summary of the method: as §4

[17] = target: EfaUPPS D29A mutant (Enterococcus faecalis, UniProt Q831K9, D35A); experiment: UPPS inhibition assay, mutant enzyme; type: biochemical
Summary of the method: as §2

[18] = target: EfaUPPS S74T mutant (Enterococcus faecalis, UniProt Q831K9, S80T); experiment: UPPS inhibition assay, mutant enzyme; type: biochemical
Summary of the method: as §2

[19] = target: EfaUPPS F73S mutant (Enterococcus faecalis, UniProt Q831K9, F79S); experiment: UPPS inhibition assay, mutant enzyme; type: biochemical
Summary of the method: as §2

[20] = target: wild-type EfaUPPS (Enterococcus faecalis, UniProt Q831K9); experiment: Surface plasmon resonance binding assay; details: for Kd: read-out: equilibrium dissociation constant (KD), SPR, wild-type EfaUPPS, one-state binding model
[21] = target: T2, EfaUPPS N31E mutant; experiment: Surface plasmon resonance binding assay; details: SPR
Summary of the method: as §1

[22] = target: EfaUPPS M28A mutant; experiment: UPPS inhibition assay, mutant enzyme; type: biochemical, Enterococcus faecalis; details: M28A mutant versus wild-type EfaUPPS
Summary of the method: as §2

[23] = target: EfaUPPS W228A mutant; experiment: UPPS inhibition assay, mutant enzyme; type: biochemical, Enterococcus faecalis; details: W228A mutant versus wild-type EfaUPPS
Summary of the method: as §2

**Q.** What does the source list for `COc1cc(O)c2c(O)c3c(c4c2c1[C@]1(C4)C(C)=CCCC1(C)C)[C@H](O)[C@@]1(O)CC(=O)C(C(N)=O)=C(O)[C@@]1(O)C3=O` [VirA, viridicatumtoxin A]?
**A.** Kd [1]: 9.8 µM; binding affinity fold higher than the wild-type enzyme [1]: about 12 fold; IC50 ([2]; EcoUPPS): 3.9 µM; change of IC50 of mutant compared with wild-type enzyme [3]: decreased IC50; IC50-MT/IC50-WT [4]: 42.4; susceptibility of mutant compared with wild-type enzyme [5]: more susceptible; growth of E. coli BAS 849 [6]: completely inhibited; IC50 ([7]; SauUPPS): 4.1 µM; IC50 [8]: 700 µM; IC50-MT/IC50-WT [9]: 123.3; growth of E. coli BAS 849 [10]: rescued the cell growth; IC50-MT/IC50-WT [11]: 4.5; IC50-MT/IC50-WT [12]: 10.7; IC50-MT/IC50-WT [13]: 0.2; IC50 [14]: 1.6 µM; MIC [15]: 8 µg/mL (≈ 14.1 µM); MIC [16]: > 64 µg/mL; susceptibility of mutant compared with wild-type enzyme [17]: more susceptible; change of IC50 of mutant compared with wild-type enzyme [18]: decreased IC50; change of IC50 of mutant compared with wild-type enzyme [19]: decreased IC50; Kd [20]: 123 µM; Kd [21]: 322 µM; binding affinity decreased, fold, versus wild type [21]: approximately 3 fold; IC50-MT/IC50-WT [22]: 0.5; IC50-MT/IC50-WT [23]: 6.0

**Q.** With `CN(C)[C@@H]1C(O)=C(C(N)=O)C(=O)[C@@]2(O)C(O)=C3C(=O)c4c(O)cccc4[C@@](C)(O)[C@H]3C[C@@H]12` [Tet, tetracycline, reference compound] as the molecule, how does the “IC50 fold higher than that for VirA” value [2] read?
**A.** Its value is 6 fold.

**Q.** What about the “IC50 fold higher than that for VirA” value [7] of the same molecule?
**A.** Its value is 6 fold.

**Q.** What about the IC50 [8] of the same molecule?
**A.** Its IC50 is 15 µM.

**Q.** What about the “IC50 fold higher than that for VirA” value [14] of the same molecule?
**A.** Its value is 12 fold.

**Q.** And the SPR binding signals ([20]; EfaUPPS)?
**A.** The SPR binding signals was “cannot detect any binding signals”.

**Q.** Which “growth of E. coli BAS 849” value [6] does the source give for viridicatumtoxin B [VirB] here?
**A.** The value was “completely inhibited”.

**Q.** And the IC50 [8]?
**A.** Its IC50 is 600 µM.

**Q.** What about the “growth of E. coli BAS 849” value [10] of the same molecule?
**A.** The value was “rescued the cell growth”.

**Q.** And the IC50 [14]?
**A.** The IC50 was 0.0581 µM.

**Q.** And the MIC [15]?
**A.** The MIC was 8 µg/mL.

**Q.** And the MIC [16]?
**A.** The MIC was greater than 64 µg/mL.

**Q.** What about the Kd [20] of the same molecule?
**A.** The Kd was 11.5 µM.
